# Measurements reported in ChEMBL document CHEMBL1782036, “Atovaquone derivatives as potent cytotoxic and apoptosis inducing agents” (Bioorg Med Chem Lett, 2009).
# Experiments:
# [1] = system: DU-145; test: Induction of apoptosis in human DU145 cells at 5 uM assessed as live cell level after 72 hrs by AnnexinV conjugated 7- AAD staining by flow cytometry; assay type: functional
# Outline: (§1)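 Du145 cells were treated for 72 h and stained with Annexin V conjugate plus 7-AAD. Flow cytometry read PS externalization and membrane integrity, scoring cells as live (double negative), early apoptotic, or late apoptotic/necrotic (double positive). Untreated cells served as the control.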
# [2] = Antiproliferative activity against human L78 cells after 72 hrs by MTT assay; assay type: functional, cell-based; conditions: L78, 72 h
# [3] = system: MOLT-4; test: Antiproliferative activity against human MOLT4 cells after 72 hrs by MTT assay; assay type: functional, cell-based; conditions: MOLT-4, 72 h
# [4] = system: DU-145; test: Induction of apoptosis in human DU145 cells at 5 uM assessed as dead cell level after 72 hrs by AnnexinV conjugated 7- AAD staining by flow cytometry; assay type: functional
# Outline: (§2)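 Du145 human prostate carcinoma cells exposed to compound for 72 h, then stained with Annexin V and 7-AAD and analysed by flow cytometry. Annexin V detects phosphatidylserine externalised to the outer membrane leaflet, and 7-AAD enters only membrane-compromised cells. Dead cells were those positive for both stains. Untreated cells served as control.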
# [5] = system: HT-29; test: Antiproliferative activity against human HT-29 cells after 72 hrs by MTT assay; assay type: functional, cell-based; conditions: HT-29, 72 h
# [6] = system: OS-RC-2; test: Antiproliferative activity against human OS-RC2 cells after 72 hrs by MTT assay; assay type: functional, cell-based; conditions: OS-RC-2, 72 h
# [7] = system: DU-145; test: Growth inhibition of human DU145 cells after 72 hrs by MTT assay; assay type: functional, cell-based; conditions: DU-145, 72 h
# Outline: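 Du145 human prostate carcinoma cells were screened by MTT cell-growth inhibition assay. IC50 values are means of three experiments.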
# [8] = system: U-251; test: Antiproliferative activity against human U251 cells after 72 hrs by MTT assay; assay type: functional, cell-based; conditions: U-251, 72 h
# [9] = system: DU-145; test: Induction of apoptosis in human DU145 cells at 10 uM assessed as early apoptosis level after 72 hrs by AnnexinV conjugated 7- AAD staining by flow cytometry; assay type: functional; outline: as §1
# [10] = system: KB; test: Antiproliferative activity against human KB cells after 72 hrs by MTT assay; assay type: functional, cell-based
# [11] = system: DU-145; test: Induction of apoptosis in human DU145 cells at 5 uM assessed as early apoptosis level after 72 hrs by AnnexinV conjugated 7- AAD staining by flow cytometry; assay type: functional; outline: as §1
# [12] = system: SGC-7901; test: Antiproliferative activity against human SGC7901 cells after 72 hrs by MTT assay; assay type: functional, cell-based; conditions: SGC-7901, 72 h
# [13] = system: IMR-90; test: Antiproliferative activity against human IMR90 cells after 72 hrs by MTT assay; assay type: cell-based; conditions: IMR-90, 72 h
# [14] = system: HT-1080; test: Antiproliferative activity against human HT1080 cells after 72 hrs by MTT assay; assay type: functional, cell-based; conditions: HT-1080, 72 h
# [15] = system: DU-145; test: Induction of apoptosis in human DU145 cells at 10 uM assessed as live cell level after 72 hrs by AnnexinV conjugated 7- AAD staining by flow cytometry; assay type: functional; outline: as §1
# [16] = system: DU-145; test: Induction of apoptosis in human DU145 cells at 5 uM assessed as late apoptosis/ necrotic cells level after 72 hrs by AnnexinV conjugated 7- AAD staining by flow cytometry; assay type: functional; outline: as §1
# [17] = system: MCF7; test: Antiproliferative activity against human MCF7 cells after 72 hrs by MTT assay; assay type: functional, cell-based; conditions: MCF7, 72 h
# [18] = system: DU-145; test: Induction of apoptosis in human DU145 cells at 10 uM assessed as late apoptosis/ necrotic cells level after 72 hrs by AnnexinV conjugated 7- AAD staining by flow cytometry; assay type: functional; outline: as §1
# [19] = system: A549; test: Antiproliferative activity against human A549 cells after 72 hrs by MTT assay; assay type: functional, cell-based; conditions: A549, 72 h
# [20] = system: HepG2; test: Antiproliferative activity against human HepG2 cells after 72 hrs by MTT assay; assay type: functional, cell-based; conditions: HepG2, 72 h
# [21] = system: DU-145; test: Induction of apoptosis in human DU145 cells at 10 uM assessed as dead cell level after 72 hrs by AnnexinV conjugated 7- AAD staining by flow cytometry; assay type: functional; outline: as §2
# [22] = system: HeLa; test: Antiproliferative activity against human HeLa cells after 72 hrs by MTT assay; assay type: functional, cell-based
structure (smiles),measurement,setting,value
Cc1ccccc1C1CCN(C2=CC(=O)c3cccc(O)c3C2=O)CC1,Activity,[1],51.4%
same,IC50,[2],4.4 µM
same,IC50,[3],> 50 µM
same,Activity,[4],3.9%
same,IC50,[5],6.7 µM
same,IC50,[6],3.2 µM
same,IC50,[7],2.5 µM
same,IC50,[8],30.4 µM
same,Activity,[9],14.31%
same,IC50,[10],4.4 µM
same,Activity,[11],10.31%
same,IC50,[12],3.9 µM
same,IC50,[13],> 50 µM
same,IC50,[14],> 50 µM
same,Activity,[15],0.96%
same,Activity,[16],34.39%
same,IC50,[17],8.9 µM
same,Activity,[18],84.32%
same,IC50,[19],5.2 µM
same,IC50,[20],16.6 µM
same,Activity,[21],0.42%
same,IC50,[22],9.7 µM
O=C1C=C(N2CCN(c3ccc(Br)cc3)CC2)C(=O)c2ccccc21,IC50,[7],> 50 µM
O=C1C=C(N2CCN(c3ccccc3Cl)CC2)C(=O)c2c(O)cccc21,IC50,[2],5.2 µM
same,IC50,[3],27.6 µM
same,IC50,[5],1.4 µM
same,IC50,[6],2.5 µM
same,IC50,[7],2.3 µM
same,IC50,[8],8 µM
same,IC50,[10],4.4 µM
same,IC50,[12],8.2 µM
same,IC50,[13],16.9 µM
same,IC50,[14],5.8 µM
same,IC50,[17],23.8 µM
same,IC50,[19],4.5 µM
same,IC50,[20],7.7 µM
same,IC50,[22],7.2 µM
Cc1ccccc1N1CCN(C2=CC(=O)c3cccc(O)c3C2=O)CC1,Activity,[1],69.54%
same,IC50,[2],15.1 µM
same,IC50,[3],> 50 µM
same,Activity,[4],11.08%
same,IC50,[5],2.8 µM
same,IC50,[6],4.4 µM
same,IC50,[7],2.3 µM
same,IC50,[8],10.2 µM
same,Activity,[9],18.28%
same,IC50,[10],6.6 µM
same,Activity,[11],3.89%
same,IC50,[12],5.3 µM
same,IC50,[13],> 50 µM
same,IC50,[14],11 µM
same,Activity,[15],18.75%
same,Activity,[16],15.49%
same,IC50,[17],9.7 µM
same,Activity,[18],59.33%
same,IC50,[19],5.3 µM
same,IC50,[20],10.3 µM
same,Activity,[21],3.64%
same,IC50,[22],7.2 µM
Cc1ccccc1N1CCN(C2=CC(=O)c3ccccc3C2=O)CC1,IC50,[7],5.7 µM
COc1ccccc1N1CCN(C2=CC(=O)c3cccc(O)c3C2=O)CC1,Activity,[1],46.26%
same,IC50,[2],4.6 µM
same,IC50,[3],25.8 µM
same,Activity,[4],5.08%
same,IC50,[5],2.8 µM
same,IC50,[6],1.9 µM
same,IC50,[7],1.8 µM
same,IC50,[8],4.4 µM
same,Activity,[9],10.13%
same,IC50,[10],2.8 µM
same,Activity,[11],5.88%
same,IC50,[12],6.8 µM
same,IC50,[13],> 50 µM
same,IC50,[14],5.1 µM
same,Activity,[15],23.55%
same,Activity,[16],42.79%
same,IC50,[17],5.6 µM
same,Activity,[18],62.93%
same,IC50,[19],3.6 µM
same,IC50,[20],3.9 µM
same,Activity,[21],3.4%
same,IC50,[22],6.5 µM
O=C1C(O)=C([C@H]2CC[C@H](c3ccc(Cl)cc3)CC2)C(=O)c2ccccc21 [ATOVAQUONE],IC50,[7],29.3 µM
O=C1C(N2CCN(c3ccc(F)cc3)CC2)=CC(=O)c2c(O)cccc21,IC50,[7],22.4 µM
COc1ccccc1N1CCN(C2=CC(=O)c3ccccc3C2=O)CC1,IC50,[7],8 µM
O=C1C=C(N2CCN(c3ccc(F)c(Cl)c3)CC2)C(=O)c2ccccc21,IC50,[7],32.2 µM
COc1ccc(N2CCN(C3=CC(=O)c4ccccc4C3=O)CC2)cc1OC,IC50,[7],17.8 µM
COc1cc(N2CCN(C3=CC(=O)c4ccccc4C3=O)CC2)cc(OC)c1OC,IC50,[7],11.6 µM
O=C1C=C(N2CCN(c3ccc(F)cc3)CC2)C(=O)c2ccccc21,IC50,[7],11.7 µM
COc1ccc(N2CCN(C3=CC(=O)c4ccccc4C3=O)CC2)cc1,IC50,[7],46.1 µM
O=C1C=C(N2CCC(c3ccc(Cl)cc3)CC2)C(=O)c2ccccc21,IC50,[7],7.3 µM
